High-throughput results deposited in PubChem BioAssay by several laboratories.
HMGR II inh = E. faecalis class II HMG-CoA reductase inhibition; AID 1066; purified E. faecalis HMGR, NADPH absorbance 340 nm kinetic; inhibition, % at 10 µM; 190,000 tested, 0.41% active;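 active = inhibition above a set limit, the median over all tested compounds plus 3 SD, cut at about 9.5% in these data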;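 also: enzyme runs in reverse so mevalonate oxidation gives rising NADPH absorbance; 0% = complete reaction with DMSO and 100% = background rate lacking mevalonate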
Pf gametocyte = P. falciparum stage V gametocyte viability inhibition. P. falciparum stage V gametocytes, ATP luminescence, 24 h. inhibition, % at 10.9 µM. 150,000 tested, 0.065% active. AID 743093;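 active = inhibition above the mean plus 3 SD of compounds within the control limits, set per campaign, cut at about 38% in these data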;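 also: 0% = DMSO wells and 100% = medium only without gametocytes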
Furin inhibitor = blocks human furin protease activity. AID 463115. inhibition, % at 20 µM or 30 µM. 220,000 tested, 0.061% active. P09958. purified furin, fluorogenic substrate cleavage; in the data active = inhibition above about 25%
TNAP inh no acc = inhibitors of human TNAP without phosphate acceptor; P05186; purified TNAP, CDP-star luminescence, 30 min; inhibition, % at 20 µM; 200,000 tested, 0.26% active;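 active = tissue-nonspecific alkaline phosphatase inhibition above about 50% at 20 µM in the single-dose screen, limit read from the data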;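 also: 0% = DMSO negative control and 100% = EDTA positive control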
TNAP inh hiacc = blocks human TNAP under high phosphate acceptor concentration; P05186; purified TNAP, CDP-star luminescence, 1 M DEA; inhibition, % at 20 µM; 200,000 tested, 0.03% active; AID 1135;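 active = over 50% inhibition of tissue-nonspecific alkaline phosphatase at 20 µM in the single-dose screen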;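 also: plate controls were DMSO wells for no effect and EDTA-quenched wells as full inhibition for full effect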
TNAP act hi DEA = activators of human TNAP at high phosphate acceptor concentration; P05186; purified TNAP, CDP-star luminescence, 1 M DEA, 30 min; active compounds read high; 0 = EDTA background, 1 = DMSO-only activity; 200,000 tested, under 10 active; activation factor at 20 µM;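 active = activation factor at least 2 at 20 µM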
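Assay system: human TNAP; Input: enzyme diluted 1/800 final; Reagent: CDP-star luminogenic substrate at 100 µM final; Timing: 30 min, room temperature; Signal: luminescence; Evaluation: TNAP activation factor scaled between EDTA and DMSO control wells.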
Starred values were filed as active, the others as inactive; nt = no result shown. Sampled rows, rich in hits. Any-hit rate of the full collection: about 0.68%.

SMILES	HMGR II inh	Pf gametocyte	Furin inhibitor	TNAP inh no acc	TNAP inh hiacc	TNAP act hi DEA
Nc1nc(CN2CCN(Cc3ccc4c(c3)OCO4)CC2)nc(Nc2ccccc2)n1	-2	15	-27	10	5	0.9
Cc1[nH]nc(-c2ccc(O)c(C)c2O)c1Oc1ccccc1	-5	-15	-20	72*	-8	1.1
COc1ccccc1-c1nc(SCC(=O)O)n[nH]1	-1	-2	-23	31	-2	1
COc1ccc(CNC(=S)N/N=C(\C)c2ccc(OC)cc2)cc1	nt	5	-6	nt	nt	nt
CCn1nc(C)c(CNC(=O)CCc2nnc(Cc3c[nH]c4ccccc34)o2)c1C	-4	13	-18	-10	-6	1.1
Cc1ccccc1NC(=S)NCc1ccc2c(c1)cc(C)n2C	15*	nt	-16	-3	-2	1
Cc1ccccc1CC(=O)Nc1ccon1	nt	-2	nt	nt	nt	nt
CCN(CC)S(=O)(=O)c1ccc(S(=O)(=O)N2CCCC2)cc1	9.9*	1	-32	-6	-8	1.1
CC(C)(C)NC(=O)N1CCCN(c2ccc(C(F)(F)F)cn2)CC1	nt	-7	6	nt	nt	nt
CCOC(=O)CN1C(=O)CCSc2ccc(Cl)cc21	-2	nt	-30	-6	-2	1
N#Cc1c(Cl)nc(SCc2ccccc2)nc1-c1ccccc1	-11	nt	-33	-12	-10	1.1
O=C(C1Cc2ccccc2CN1S(=O)(=O)c1cccs1)N1CCCCC1 (centres undefined)	-3	nt	28*	-8	-3	1
CC(=O)NNc1ncnc2c1cnn2-c1ccc(C)c(C)c1	-4	-13	-27	-190	2	1
CCC(C)(C)NC(=O)C(c1ccc(OC)cc1)N(CCOC)C(=O)CCC(=O)Nc1nccs1 (centres undefined)	10*	nt	-22	-7	-5	1.1
C/C(CCS(=O)(=O)c1ccccc1)=N/O	1	38*	-11	-5	-1	1
NNC(=O)c1nc(-c2ccccc2)cc(-c2ccccc2)n1	nt	2	nt	nt	nt	nt
CCN(CC)C(=S)SCC(=O)c1ccc(F)cc1	0	nt	-14	52*	2	1
Cc1ccc(NC(=O)C2(NC(=O)c3ccccn3)CCCCC2)cc1Br	-3	nt	1	-5	2	1
O=C(O)CC1SC(=Nc2ccc(O)cc2)NC1=O (centres undefined)	-1	9	-13	54*	-6	1.1
O=C(COC(=O)CCc1c[nH]c2ccccc12)NC1CCS(=O)(=O)C1 (centres undefined)	15*	nt	-14	-6	2	1
O=C1NN(c2ccccc2)C(=O)/C1=C\c1ccc(-c2cc([N+](=O)[O-])ccc2O)o1	1	-2	-9	52*	44	0.6
c1ccc(-c2n[nH]c3c2CCC3)cc1	-1	nt	-16	73*	-3	1
O=C(N/N=C/c1ccc[nH]1)c1ccccc1O	10*	nt	-15	-13	-5	1.1
Cc1cc(NC(=O)CCNS(=O)(=O)c2cc(Br)cnc2N)ccc1Br	-2	nt	-22	1	-3	1
CCn1c(-c2nn(C)c(C)c2Cl)n[nH]c1=S	11*	nt	-18	9	-3	1
CCOc1cc(/C=N\NC(=O)OC(C)(C)C)ccc1OC(=O)c1ccco1	19*	-1	-24	-16	-3	1
CC(=O)Nc1ccc(-c2cn3cc(C)ccc3n2)cc1	-1	-10	-48	-13	-6	1.1
Cc1ccc(C(=O)NN2C(=O)C3C4C=CC(C5CC45)C3C2=O)cc1 (centres undefined)	11*	nt	-23	-7	-3	1
CC(C)c1cccc(-c2ccc3c(c2)S(=O)(=O)c2cccc(C(=O)NC4CCCC4)c2C3=O)c1	nt	6	nt	nt	nt	nt
C=CCNC(=S)NNC(=O)c1cc(O)ccc1O	-2	-10	-14	68*	2	1
